Measurements reported in ChEMBL document CHEMBL1141149, “Novel fluorinated prodrugs for activation by carboxypeptidase G2 showing good in vivo antitumor activity in gene-directed enzyme prodrug therapy” (J Med Chem, 2005).

T1: Carboxypeptidase G2 (Pseudomonas aeruginosa (strain ATCC 15692 / PAO1 / 1C / PRS 101 / LMG12228)) (UniProt Q9I056)
T1 sequence (whole entry): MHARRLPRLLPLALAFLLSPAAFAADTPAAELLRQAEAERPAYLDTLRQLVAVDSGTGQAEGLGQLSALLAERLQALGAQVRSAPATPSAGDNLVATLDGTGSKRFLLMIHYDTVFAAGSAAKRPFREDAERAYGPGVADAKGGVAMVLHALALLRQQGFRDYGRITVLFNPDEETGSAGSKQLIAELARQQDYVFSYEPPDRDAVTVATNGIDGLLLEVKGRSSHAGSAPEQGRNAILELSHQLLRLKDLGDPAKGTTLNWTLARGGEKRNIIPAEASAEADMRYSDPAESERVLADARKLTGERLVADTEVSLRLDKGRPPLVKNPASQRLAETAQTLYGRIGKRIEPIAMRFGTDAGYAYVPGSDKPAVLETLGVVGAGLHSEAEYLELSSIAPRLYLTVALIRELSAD


Assays:
[1] = Cytotoxicity aganist MDA MB361 cell line MDA MB 361 expressing carboxypeptidase G2 done for 1 hr with compound dissolved in DMSO; assay type: functional, cell-based; conditions: Homo sapiens, MDA-MB-361, 1 h
Method in brief: (§1)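 Stably transfected MDA MB 361 lines (β-gal, cytoplasmic CPG2, or surface-tethered stCPG2(Q)3) in DMEM/10% FBS, confluent 6-well monolayers. Prodrug series 1 h, then equal concentration fresh solution added, 20 h more. Cells reseeded 2×10^3/well, grown 5 days; SRB staining, A540. IC50 by four-parameter logistic fit of % control growth.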

[2] = Cytotoxicity aganist MDA MB361 cell line MDA MB 361 expressing stCPG2(Q)3 done for 1 hr with compound dissolved in DMSO; assay type: functional, cell-based; conditions: Homo sapiens, MDA-MB-361, 1 h; method in brief: as §1
[3] = Chemical half life period as substrates of CPG2 was determined; assay type: ADME
Method in brief: (§2)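 Compounds diluted from 10 mM DMSO stocks to 100 μM final in CPG2 assay buffer (100 mM Tris-HCl pH 7.3, 260 μM ZnCl2), no enzyme. Remaining parent measured over time by repeat isocratic reverse-phase HPLC injections (10 mM ammonium acetate pH 5.0/methanol), UV at λmax. Half-life from one-phase exponential decay fit (max 1, min 0).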

[4] = Half life period was determined; assay type: ADME; conditions: rat; method in brief: as §2
[5] = molecular target: T1, Carboxypeptidase G2 (Pseudomonas aeruginosa (strain ATCC 15692 / PAO1 / 1C / PRS 101 / LMG12228)); experiment: Kcat against carboxypeptidase G2 in inhibitory kinetic assay
Method in brief: (§3)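 Prodrug 0.2–50 μM (25 concentrations) in CPG2 assay buffer (100 mM Tris-HCl pH 7.3, 260 μM ZnCl2) at 37 °C, ±50 mU CPG2. Absorbance change at wavelength of maximal prodrug/drug difference followed 1 min, non-enzymic change subtracted, converted to substrate loss. Km and kcat from Michaelis–Menten nonlinear fit.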

[6] = Ratio of IC50 of LacZ cell line to CPG2-expressing cell line; assay type: functional, Homo sapiens
Method in brief: (§4)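 Selectivity ratio: IC50 in β-gal (LacZ) control MDA MB 361 cells divided by IC50 in CPG2- or stCPG2(Q)3-expressing cells, both from 1 h + 20 h exposure, 5-day regrowth SRB assay.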

[7] = Ratio of IC50 of LacZ cell line to stCPG2(Q)3-expressing cell line; assay type: functional, Homo sapiens; method in brief: as §4
[8] = Cytotoxicity against MDA MB361 cell line MDA MB 361 expressing beta-galactosidase done for 1 h with compound dissolved in DMSO; assay type: functional, cell-based; conditions: Homo sapiens, MDA-MB-361, 1 h; method in brief: as §1
[9] = compound: CS(=O)(=O)OCCN(CCCl)c1ccc(C(=O)N[C@@H](CCC(=O)O)C(=O)O)cc1; experiment: (§5) Km against carboxypeptidase G2 in inhibitory kinetic assay; conditions: Pseudomonas; method in brief: as §3
[10] = compound: O=C(O)CC[C@H](NC(=O)c1cc(F)c(N(CCBr)CCBr)c(F)c1)C(=O)O; experiment: as §5; conditions: Pseudomonas; method in brief: as §3
[11] = compound: O=C(O)CC[C@H](NC(=O)c1cc(F)c(N(CCBr)CCBr)c(F)c1F)C(=O)O; experiment: as §5; conditions: Pseudomonas; method in brief: as §3
[12] = compound: O=C(O)CC[C@H](NC(=O)c1cc(F)c(N(CCCl)CCCl)c(F)c1)C(=O)O; experiment: as §5; conditions: Pseudomonas; method in brief: as §3
[13] = compound: O=C(O)CC[C@H](NC(=O)c1cc(F)c(N(CCI)CCI)c(F)c1)C(=O)O; experiment: as §5; conditions: Pseudomonas; method in brief: as §3
[14] = compound: O=C(O)CC[C@H](NC(=O)c1cc(F)c(N(CCCl)CCCl)c(F)c1F)C(=O)O; experiment: as §5; conditions: Pseudomonas; method in brief: as §3
[15] = compound: O=C(O)CC[C@H](NC(=O)c1cc(F)c(N(CCI)CCI)c(F)c1F)C(=O)O; experiment: as §5; conditions: Pseudomonas; method in brief: as §3

Molecule | IC50 [1] | IC50 [2] | half-life [3] | half-life [4] | K cat [5] | Differential [6] | Differential [7] | IC50 [8] | Km [9] | Km [10] | Km [11] | Km [12] | Km [13] | Km [14] | Km [15]
O=C(O)CC[C@H](NC(=O)c1cc(F)c(N(CCCl)CCCl)c(F)c1F)C(=O)O | 73 µM | 46 µM | 21.7 h | 6 h | 1150 1/S | >55 | >87 | > 4000 µM | – | – | – | – | – | – | –
CS(=O)(=O)OCCN(CCCl)c1ccc(C(=O)O)cc1 | – | – | 0.5 h | – | – | – | – | – | – | – | – | – | – | – | –
O=C(O)CC[C@H](NC(=O)c1c(F)c(F)c(N(CCI)CCI)c(F)c1F)C(=O)O | > 4000 µM | > 4000 µM | 2 h | – | 0 1/S | – | – | > 4000 µM | – | – | – | – | – | – | –
O=C(O)CC[C@H](NC(=O)c1cc(F)c(N(CCBr)CCBr)c(F)c1F)C(=O)O | 82 µM | 50 µM | 0.382 h | 0.15 h | 825 1/S | >49 | >80 | > 4000 µM | – | – | – | – | – | – | –
O=C(O)CC[C@H](NC(=O)c1cc(F)c(N(CCBr)CCBr)c(F)c1)C(=O)O | 53 µM | 14 µM | 0.0917 h | < 0.0833 h | 827 1/S | >75 | >280 | > 4000 µM | – | – | – | – | – | – | –
CS(=O)(=O)OCCN(CCCl)c1ccc(C(=O)N[C@@H](CCC(=O)O)C(=O)O)cc1 | 1880 µM | 165 µM | – | – | 583 1/S | – | 19 | 3130 µM | – | – | – | – | – | – | –
O=C(O)CC[C@H](NC(=O)c1cc(F)c(N(CCI)CCI)c(F)c1)C(=O)O | 39 µM | 26 µM | 0.15 h | < 0.0833 h | 1150 1/S | 86 | 127 | 3300 µM | – | – | – | – | – | – | –
O=C(O)CC[C@H](NC(=O)c1cc(F)c(N(CCCl)CCCl)c(F)c1)C(=O)O | 42 µM | 26 µM | 4.9 h | 1.5 h | 732 1/S | >95 | >150 | > 4000 µM | – | – | – | – | – | – | –
O=C(O)CC[C@H](NC(=O)c1c(F)c(F)c(N(CCCl)CCCl)c(F)c1F)C(=O)O | > 4000 µM | > 4000 µM | 82.3 h | – | 0 1/S | – | – | > 4000 µM | – | – | – | – | – | – | –
O=C(O)CC[C@H](NC(=O)c1cc(F)c(N(CCI)CCI)c(F)c1F)C(=O)O | 671 µM | 173 µM | 0.622 h | 6 h | 220 1/S | >6 | >23 | > 4000 µM | – | – | – | – | – | – | –
Carboxypeptidase G2 (Pseudomonas aeruginosa (strain ATCC 15692 / PAO1 / 1C / PRS 101 / LMG12228)), Q9I056 (protein) MHARRLPRLLPLALAFLLSPAAFAADTPAAELLRQAEAERPAYLDTLRQLVAVDSGTGQAEGLGQLSALLAERLQALGAQVRSAPATPSAGDNLVATLDGTGSKRFLLMIHYDTVFAAGSAAKRPFREDAERAYGPGVADAKGGVAMVLHALALLRQQGFRDYGRITVLFNPDEETGSAGSKQLIAELARQQDYVFSYEPPDRDAVTVATNGIDGLLLEVKGRSSHAGSAPEQGRNAILELSHQLLRLKDLGDPAKGTTLNWTLARGGEKRNIIPAEASAEADMRYSDPAESERVLADARKLTGERLVADTEVSLRLDKGRPPLVKNPASQRLAETAQTLYGRIGKRIEPIAMRFGTDAGYAYVPGSDKPAVLETLGVVGAGLHSEAEYLELSSIAPRLYLTVALIRELSAD | – | – | – | – | – | – | – | – | 3.4 µM | 1.18 µM | 1.1 µM | 1.71 µM | 1.74 µM | 2.6 µM | 2.8 µM
